The text below walks through data of ChEMBL document CHEMBL1140720, “Novel prodrugs of tegafur that display improved anticancer activity and antiangiogenic properties” (J Med Chem, 2008).

pIC50: −log10 of the molar value. Activity calls are given as the source filed them. No cut-off for these calls is given here.

In data set [1] the test system is HT-29. The experiment in a line: Anticancer activity against human HT29 cells after 72 hrs in the presence of HMTA by Hoechst test. It counts as functional, cell-based. The following applies: HT-29, 72 h. The essentials: (§1)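 Same 72 h Hoechst viability titration, with or without co-addition of hexamethylenetetramine (HMTA) at 250 µM. IC50 and IC90 derived from dose-response curves.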

The test system of data set [2] is HUVEC. Nature of the data set: Effect on cell viability of HUVEC cells after 48 hrs. It counts as functional, cell-based. Particulars: Homo sapiens. The essentials:
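HUVEC grown at 37 °C, 5% CO2. Seeded in 96-well plates, then exposed to a concentration titration for 48 h. Viability read by Hoechst DNA fluorescence after ethanol fixation. IC50/IC90 from best-fit curves of ≥3 independent experiments.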

The subject of data set [3] is Mus musculus. Nature of the data set: Inhibition of HDAC in po dosed mouse 4T1 tumor implanted in BALB/c mouse assessed as histone acetylation level after 4 hrs. It counts as functional. The essentials: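 Balb/c mice carrying sc 4T1 tumors (5 × 10^4 cells implanted), dosed orally at 100 mg/kg once tumors reached 1.0 cm³. Tumors excised 4 h later and histones extracted; 5 µg protein run on 15% SDS gels. Western blot for acetyl-H4 (Lys-12), normalized to pan-H3; fold change versus untreated.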

For data set [4], the system named is HUVEC. Nature of the data set: Antiangiogenic activity against HUVEC cells assessed as tube formation at 80 uM after 24 hrs. It counts as functional, cell-based. The following applies: Homo sapiens. The essentials: (§2)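 HUVEC (5 × 10^4 cells/well) seeded on a matrigel layer in supplemented EGM-2 medium. Test agent added at 80 µM, triplicate wells, incubated 3 to 24 h. Tube formation was visualized by light microscopy and photographed at ×40.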

Data set [5] deals with HT-29. Nature of the data set: Antitumor activity against human HT29 xenografted CD1 mouse at 50 mg/kg, po. Also noted: dose 50 mg/kg. It counts as functional, organism-based. The essentials: (§3)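 Male nude CD1 mice implanted sc in the flank with HT-29 cells. Once tumors were palpable, oral dosing at 50 mg/kg (water vehicle), with vehicle-only controls; 14 controls, 12 per treated group. Tumors measured by caliper twice weekly, volume = (L × W²)/2. At the end, blood drawn for serum CEA.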
(In general: In xenograft studies the graft and the host belong to different species.)

The test system of data set [6] is HT-29. The experiment in a line: Anticancer activity against human HT29 cells after 72 hrs in the presence of succinate by Hoechst test. It counts as functional, cell-based. Particulars: HT-29, 72 h. The essentials: (§4)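 Same 72 h Hoechst viability titration, with or without co-addition of succinic acid at 2.5 mM. IC50 and IC90 derived from dose-response curves.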

Data set [7] has as its system CT26. The experiment in a line: Anticancer activity against mouse CT26 cells after 72 hrs in the presence of succinate by Hoechst test. It counts as functional, cell-based. Particulars: CT26, 72 h. The essentials:
as §4

In data set [8] the test system is BXPC-3. Nature of the data set: Anticancer activity against human BXPC3 cells after 72 hrs in the presence of succinate by Hoechst test. It counts as functional, cell-based. The following applies: BXPC-3, 72 h. The essentials:
as §4

The subject of data set [9] is HUVEC. Nature of the data set: Antiangiogenic activity against HUVEC cells assessed as tube formation at 80 uM after 8 hrs. It counts as functional, cell-based. The following applies: Homo sapiens. The essentials: as §2
In data set [10] the test system is U-251. Nature of the data set: Anticancer activity against human U251 cells after 72 hrs by Hoechst test. It counts as functional, cell-based. The essentials:
(§5)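 Cells seeded at 0.5–1 × 10^4/well for 24 h, then exposed in triplicate to a concentration titration for 72 h. Drug stock 0.5 M in DMSO, final DMSO ≤0.1%. Cells rinsed with PBS, fixed in 70% ethanol, and stained for DNA (Hoechst). IC50/IC90 taken from best-fit curves (linear or exponential) of % survival vs concentration, ≥3 independent experiments.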

Data set [11] in a line: Anticancer activity against human SK-ES cells after 72 hrs by Hoechst test. It counts as functional, cell-based. The essentials:
as §5

The test system of data set [12] is CT26. Nature of the data set: Anticancer activity against mouse CT26 cells after 72 hrs in the presence of HMTA by Hoechst test. The following applies: CT26, 72 h. It counts as functional, cell-based. The essentials:
as §1

The test system of data set [13] is BXPC-3. The experiment in a line: Anticancer activity against human BXPC3 cells after 72 hrs in the presence of HMTA by Hoechst test. The following applies: BXPC-3, 72 h. It counts as functional, cell-based. The essentials:
as §1

Data set [14] has as its system LS-1034. Nature of the data set: Anticancer activity against human LS1034 cells after 72 hrs in the presence of HMTA by Hoechst test. It counts as functional, cell-based. Particulars: LS-1034, 72 h. The essentials: as §1
Data set [15] deals with LS-1034. The experiment in a line: Anticancer activity against human LS1034 cells after 72 hrs in the presence of succinate by Hoechst test. It counts as functional, cell-based. The following applies: LS-1034, 72 h. The essentials: as §4
Data set [16] deals with HUVEC. The experiment in a line: Antiangiogenic activity against HUVEC cells assessed as tube formation at 80 uM after 3 hrs. Particulars: Homo sapiens. It counts as functional, cell-based. The essentials:
as §2

The nature of data set [17]: Anticancer activity against mouse Pan02 cells after 72 hrs by Hoechst test. It counts as functional, cell-based. Particulars: Pan02, 72 h. The essentials:
as §5

Data set [18] in a line: Anticancer activity against human astrocytes cells after 72 hrs by Hoechst test. It counts as ADME, cell-based, Astrocyte. Particulars: for pIC50: Homo sapiens, Astrocyte, 72 h; for IC90 at 72 h: human, human astrocytes. The essentials: as §5
Data set [19] relates to HT-29. Nature of the data set: Antitumor activity against human HT29 xenografted CD1 mouse assessed as decrease in CEA level. It counts as functional. The essentials:
as §3

Data set [20] has as its system HT-29. The experiment in a line: Anticancer activity against human HT29 cells after 72 hrs by Hoechst test. It counts as functional, cell-based. Particulars: HT-29, 72 h. The essentials: as §5
Data set [21] relates to HT-29. Nature of the data set: Anticancer activity against human HT29 cells after 72 hrs in the presence of semicarbazide by Hoechst test. It counts as functional, cell-based. Particulars: HT-29, 72 h. The essentials: (§6)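 Same 72 h Hoechst viability titration, run with or without co-addition of 500 µM semicarbazide as formaldehyde scavenger. IC50 and IC90 derived from dose-response curves.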

For data set [22], the system named is BXPC-3. The experiment in a line: Anticancer activity against human BXPC3 cells after 72 hrs in the presence of semicarbazide by Hoechst test. Particulars: BXPC-3, 72 h. It counts as functional, cell-based. The essentials:
as §6

Data set [23] has as its system LS-1034. Nature of the data set: Anticancer activity against human LS1034 cells after 72 hrs by Hoechst test. It counts as functional, cell-based. Particulars: LS-1034, 72 h. The essentials: as §5
Data set [24] concerns CT26. Nature of the data set: Anticancer activity against mouse CT26 cells after 72 hrs in the presence of semicarbazide by Hoechst test. It counts as functional, cell-based. The following applies: CT26, 72 h. The essentials: as §6
Data set [25] in a line: Anticancer activity against human MES-SA cells after 72 hrs by Hoechst test. It counts as functional, cell-based. The essentials:
as §5

A short description of data set [26]: Anticancer activity against human MES-SA DXS cells after 72 hrs by Hoechst test. It counts as functional, cell-based. The essentials: as §5
The subject of data set [27] is BXPC-3. The experiment in a line: Anticancer activity against human BXPC3 cells after 72 hrs by Hoechst test. It counts as functional, cell-based. Particulars: BXPC-3, 72 h. The essentials:
as §5

Data set [28] has as its system LS-1034. Nature of the data set: Anticancer activity against human LS1034 cells after 72 hrs in the presence of semicarbazide by Hoechst test. Particulars: LS-1034, 72 h. It counts as functional, cell-based. The essentials: as §6
In data set [29] the test system is CT26. Nature of the data set: Anticancer activity against mouse CT26 cells after 72 hrs by Hoechst test. The following applies: CT26, 72 h. It counts as functional, cell-based. The essentials: as §5

As for `O=c1[nH]c(=O)n(C2CCCO2)cc1F` (centres undefined) [TEGAFUR], the pIC50 (in general, −log10 of the IC50, conventionally taken in molar units) in data set [1] was 3.80; in data set [2] it was 3.00; in [6], 3.80; in data set [7] it was 4.05; in [8] it was 3.81; in [10] (Homo sapiens, U-251, 72 h), 3.42. In addition, the pIC50 was 3.76 in [11]; 3.97 in data set [12]; 3.84 in [13]; 3.71 in data set [14]; 3.76 in [15]; 3.75 in data set [17]. The pIC50 in data set [18] is 2.37. Further, the IC90 (in general, the concentration at which the effect reaches the 90% level) was 612 µM in data set [1]; 3400 µM in data set [2]; 644 µM in data set [6]; 311 µM in data set [7]; 719 µM in data set [8]; 1280 µM in data set [10] (Homo sapiens, U-251, 72 h). For the same compound, the IC90 in [11] came to 531 µM; in data set [12], 464 µM; in data set [13], 654 µM; in data set [14] it was 852 µM; in [15], 617 µM; in [17], 637 µM. Further, in data set [3], the Activity was determined as 2. In addition, the outcome in [4], in data set [9] and in data set [16] was inactive. In addition, the result in data set [5] and in [19] was Active. It took 7680 µM to reach the 90% level in [18] (IC90 at 72 h).
For `CCOP(=O)(OCC)OCn1c(=O)c(F)cn(C2CCCO2)c1=O` (centres undefined), in data set [20], the pIC50 is 4.72 and the IC90 was found to be 80 µM. In data set [10] (Homo sapiens, U-251, 72 h), this compound gave a pIC50 of 4.14 and an IC90 of 287 µM. In data set [18], the pIC50 was 3.08 and the IC90 at 72 h stood at 2790 µM.
In the case of `O=c1c(F)cn(C2CCCO2)c(=O)n1CO` (centres undefined), the pIC50 in data set [21] was 3.79; in data set [22], 3.80; in data set [2], 4.15; in data set [20], 4.17; in [23] it was 4.08; in [24], 3.88. The pIC50 was 4.10 in data set [25]; 4.20 in data set [26]; 4.13 in data set [27]; 3.99 in data set [10] (Homo sapiens, U-251, 72 h); 4.35 in data set [11]; 3.88 in data set [28]. Moreover, the pIC50 in data set [29] is 4.00; in data set [17] it was 4.02; in data set [18] it was 3.73. Also, the IC90 in data set [21] is 303 µM; in data set [22], 460 µM; in data set [2] it was 120 µM; in data set [24], 252 µM; in data set [10] (Homo sapiens, U-251, 72 h), 223 µM; in data set [11], 80 µM. The IC90 in [28] was 296 µM; in [29], 170 µM; in data set [17], 219 µM. In addition, the 90% effect level in data set [18] (IC90 at 72 h) was put at 476 µM.
With `CCCC(=O)OCn1c(=O)c(F)cn(C2CCCO2)c1=O` (centres undefined), the pIC50 in data set [21] is 4.29; in [22] it was 4.06; in data set [2], 4.00; in data set [20], 4.46; in data set [23] it was 4.38; in data set [24], 4.28. Moreover, the pIC50 is 4.15 in data set [25]; 4.27 in data set [26]; 4.09 in data set [27]; 4.26 in [10] (Homo sapiens, U-251, 72 h); 3.97 in [10] (u-251); 4.33 in data set [11]. In addition, the pIC50 in [28] was 4.47; in [29], 4.57; in data set [17] it was 4.34; in data set [18], 3.70. For the same compound, the IC90 in data set [21] turned out to be 138 µM; in data set [22], 280 µM; in data set [2] it was 170 µM; in data set [20], 84 µM; in data set [23], 79 µM; in data set [24] it was 105 µM. Moreover, the IC90 in data set [11] is 81 µM; in data set [28], 94 µM; in [29], 76 µM; in data set [17] it was 149 µM. Besides, in [3], the Activity was 2. Further, the result in data set [4], in data set [5] and in data set [19] was Active. Further, the IC90 at 72 h in data set [18] amounted to 323 µM.
